Measurements taken from ChEMBL document CHEMBL1157729, “Structure-activity relationship and mechanism of action studies of manzamine analogues for the control of neuroinflammation and cerebral infections” (J Med Chem, 2010).
In brackets after ≈: the same amount, converted by molar mass.

Experiments:
Plasmodium falciparum [1] = test: Antiplasmodial activity against chloroquine-sensitive Plasmodium falciparum D6 after 72 hrs by LDH assay; assay type: functional, organism-based
Candida albicans = test: Antifungal activity against Candida albicans ATCC 90028; assay type: functional, organism-based
Outline: (§1)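 Broth microdilution per modified CLSI method; samples serially diluted in 20% DMSO/saline, tested in duplicate; inocula set by OD630 of suspensions in incubation broth; growth read at 630 nm before and after incubation; amphotericin B drug control.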

Cryptococcus neoformans = test: Antifungal activity against Cryptococcus neoformans ATCC 90113; assay type: functional, organism-based; outline: as §1
[2] = test system: Mycobacterium intracellulare; test: Antimycobacterial activity against Mycobacterium intracellular ATCC 23068; assay type: functional, organism-based
Outline: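 Modified Franzblau method; samples serially diluted in 20% DMSO/saline, tested in duplicate; inoculum set by OD630; fluorescence read at 544ex/590em before and after incubation; ciprofloxacin drug control.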

Vero = test: Cytotoxicity against african green monkey Vero cells up to 4.6 ug/mL after 48 hrs by neutral red assay; assay type: cell-based; settings: chlorocebus sabaeus
Outline: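 Vero cells were seeded at 25,000 cells/well and incubated for 24 h, then exposed to serially diluted samples for 48 h. Viable cells were counted by Neutral Red assay, with doxorubicin as positive control. IC50 was taken from dose-response curves.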

[3] = test system: Mycobacterium tuberculosis; test: Antimycobacterial activity against Mycobacterium tuberculosis H37Rv; assay type: functional, organism-based
Plasmodium falciparum [4] = test: Antiplasmodial activity against chloroquine-resistant Plasmodium falciparum W2 after 72 hrs by LDH assay; assay type: functional, organism-based
[5] = Antineuroinflammatory activity in LPS-stimulated rat neonatal microglia assessed as inhibition of PMA-induced TXB2 production preincubated 15 mins prior to PMA challenge measured after 70 mins; assay type: functional, cell-based
[6] = Antineuroinflammatory activity in LPS-stimulated rat neonatal microglia assessed as drug level causing 50% PMA-induced LDH release preincubated 15 mins prior to PMA challenge measured after 70 mins; assay type: functional
Outline: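 Neonatal rat microglia (2 × 10^5/well) primed with E. coli LPS 0.3 ng/mL for 17 h at 35.9 °C, washed with HBSS, given compound (0.01–10 μM) or DMSO 15 min, then PMA 1 μM; LDH read spectrophotometrically after 70 min; LDH50 relative to Triton X-100 (0.1%) release; duplicates.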

[7] = Antineuroinflammatory activity in LPS-stimulated rat neonatal microglia assessed as inhibition of PMA-induced superoxide anion production preincubated 15 mins prior to PMA challenge measured after 70 mins; assay type: functional, cell-based
[8] = Plasmodium falciparum, D6, 72 h, read-out: IC50
[9] = Plasmodium falciparum, W2, 72 h, read-out: IC50

Row | SMILES | IC50 (Plasmodium falciparum [1]; [8]) [µg/mL] | IC50 (Candida albicans) [µg/mL] | IC50 (Cryptococcus neoformans) [µg/mL] | IC50 [2] [µg/mL] | Activity (Vero) | MIC [3] [µg/mL] | IC50 (Plasmodium falciparum [1]) | IC50 (Plasmodium falciparum [4]) | IC50 (Plasmodium falciparum [4]; [9]) [µg/mL] | IC50 [5] [µM] | Activity [6] [µM] | IC50 [7] [µM]
1 | CC[C@@]1(O)CCCN2[C@@H](CC1)C[C@]13CN4CCCC/C=C\CC[C@](O)(C=C(c5nccc6c5[nH]c5c(O)cccc56)[C@@H]1CC4)[C@H]23 | 0.077 (≈ 0.126 µM) | 2.5 (≈ 4.09 µM) | 6 (≈ 9.82 µM) | 0.25 (≈ 0.409 µM) | Non-toxic | 1.9 (≈ 3.11 µM) | – | – | – | – | – | –
2 | Oc1cccc2c1[nH]c1c(C3=C[C@@]4(O)CC/C=C\CCCCN5CC[C@@H]3[C@]3(C[C@@H]6CC[C@H](O)CCCN6[C@H]34)C5)nccc12 | – | 15 (≈ 25.7 µM) | 10 (≈ 17.2 µM) | 1.5 (≈ 2.57 µM) | Non-toxic | 1.7 (≈ 2.92 µM) | Not Active | Not Active | – | – | – | –
3 | COC(=O)CCCCn1c2ccccc2c2ccnc(C3=C[C@@]4(O)CC/C=C\CCCCN5CC[C@@H]3[C@]3(C[C@@H]6/C=C\C(=O)CCCN6[C@H]34)C5)c21 | 2 (≈ 2.95 µM) | > 20 | 15 (≈ 22.2 µM) | 20 (≈ 29.5 µM) | Non-toxic | – | – | – | 2 (≈ 2.95 µM) | – | – | –
4 | CN1CCc2c([nH]c3ccccc23)C1C1=C[C@@]2(O)CC/C=C\CCCCN3CC[C@@H]1[C@]1(C[C@@H]4/C=C\CCCCN4[C@H]12)C3 (stereo partly specified) | 0.31 (≈ 0.547 µM) | > 20 | 6 (≈ 10.6 µM) | 0.7 (≈ 1.23 µM) | Non-toxic | > 64 | – | – | 0.44 (≈ 0.776 µM) | 12.2 | 8 | > 10
5 | O=C1CC[C@H]2C[C@]34CN5CCCC/C=C\CC[C@](O)(C=C(c6nccc7c6[nH]c6c(O)cccc67)[C@@H]3CC5)[C@@H]4N2CC/C1=C/c1ccc(F)cc1 | – | > 20 | > 20 | > 20 | Non-toxic | – | Not Active | Not Active | – | – | – | –
6 | COc1ccc(/C=C2/CCN3[C@@H](CCC2=O)C[C@]24CN5CCCC/C=C\CC[C@](O)(C=C(c6nccc7c6[nH]c6c(O)cccc67)[C@@H]2CC5)[C@H]34)cc1OC | – | > 20 | > 20 | > 20 | Non-toxic | > 64 | Not Active | Not Active | – | – | – | –
7 | O=C1CC[C@H]2C[C@]34CN5CCCC/C=C\CC[C@](O)(C=C(c6nccc7c6[nH]c6c(O)cccc67)[C@@H]3CC5)[C@@H]4N2CC/C1=C/c1c(Cl)cccc1Cl | – | > 20 | > 20 | > 20 | Non-toxic | > 64 | Not Active | Not Active | – | – | – | –
8 | CC(=O)Oc1cccc2c1[nH]c1c(C3=C/C4=C/C/C=C\CCCCN5CC[C@@H]3[C@]3(C[C@@H]6/C=C\CCCCN6[C@@H]43)C5)nccc12 | 2.5 (≈ 4.25 µM) | > 20 | > 20 | 10 (≈ 17 µM) | – | > 64 | – | – | 3.8 (≈ 6.45 µM) | – | – | –
9 | COc1ccc(/C=C2/CCN3[C@@H](CCC2=O)C[C@]24CN5CCCC/C=C\CC[C@](O)(C=C(c6nccc7c6[nH]c6c(O)cccc67)[C@@H]2CC5)[C@H]34)cc1 | – | > 20 | > 20 | > 20 | Non-toxic | > 64 | Not Active | Not Active | – | – | – | –
10 | N/N=C1/CCCN2[C@@H](CC1)C[C@]13CN4CCCC/C=C\CC[C@](O)(C=C(c5nccc6c5[nH]c5c(O)cccc56)[C@@H]1CC4)[C@H]23 | – | > 20 | 1 (≈ 1.68 µM) | 0.09 (≈ 0.151 µM) | Non-toxic | 1.9 (≈ 3.19 µM) | – | – | 0.038 (≈ 0.0639 µM) | – | – | –
11 | O=C1CC[C@H]2C[C@]34CN5CCCC/C=C\CC[C@](O)(C=C(c6nccc7c6[nH]c6c(O)cccc67)[C@@H]3CC5)[C@@H]4N2CC/C1=C/c1ccc([N+](=O)[O-])cc1 | – | > 20 | > 20 | > 20 | Non-toxic | > 64 | Not Active | Not Active | – | – | – | –
12 | CCCCCCCCCCCCn1c2ccccc2c2ccnc(C3=C[C@@]4(O)CC/C=C\CCCCN5CC[C@@H]3[C@]3(C[C@@H]6/C=C\CCCCN6[C@H]34)C5)c21 | – | > 20 | > 20 | > 20 | Non-toxic | – | Not Active | Not Active | – | – | – | –
